Assay results from different studies.
Compare with care: the assays were run in different laboratories.
mraY: mraY (Staphylococcus aureus, UniProt Q2FZ93)

SMILES	target	test	system	setting	endpoint	value
CCN1/C(=C/C(C)=O)Sc2ccc(F)cc21	B2 bradykinin receptor (BDKRB2, Homo sapiens, UniProt P30411)	ligand displacement, radioligand	–	10 µM	inhibition	0%
CCCCCCC#Cc1cncc(-c2nnc(SC[C@H]3O[C@@H](n4ccc(=O)[nH]c4=O)[C@H](O)[C@@H]3O)n2CCO)c1	mraY	cell-free assay, inhibitor	–	250 µM	inhibition	22%
C[C@]1(O)CCCN(c2nc(Nc3ccc(S(=O)(=O)N[C@H]4CC[C@H](CN5CCN(c6ccc(C7CCC(=O)NC7=O)cc6F)CC5)CC4)cc3F)ncc2C(F)(F)F)C1 (some centres unmarked)	BMP-2-inducible protein kinase (BMP2K, Homo sapiens, UniProt Q9NSY1)	binding, competition with immobilised ligand	–	1 µM	remaining binding	74%
Cc1cc(-c2ccnc3[nH]cc(F)c23)cc(F)c1[C@@]1(O)[C@H](C)CN(C(=O)CN)C[C@@H]1C	Rho-associated protein kinase 1 (ROCK1, Homo sapiens, UniProt Q13464)	enzyme activity, inhibitor	–	0.1 µM	remaining activity	13.5%
CCCCCCC#Cc1cncc(-c2nnc(SCc3ccc(Cl)cc3)n2CCCN)c1	mraY	cell-free assay, inhibitor	–	250 µM	inhibition	34%
COc1ccc2oc(-c3ccc4nc(N)oc4c3)c/c(=N\c3ccccc3NC(=O)CCN)c2c1	Mitogen-activated protein kinase kinase kinase 8 (MAP3K8, Homo sapiens, UniProt P41279)	binding	–	1 µM	remaining binding	104%
C[C@H](NC(=O)C(=O)Nc1ccccc1C(C)(C)C)C(=O)N[C@@H](CC(=O)O)C(=O)COc1c(F)c(F)cc(F)c1F	Caspase-4 (CASP4, Homo sapiens, UniProt P49662)	enzyme activity, inhibitor	–	–	kinact/KI	19200 M⁻¹ s⁻¹
Cc1cc(S(=O)(=O)N[C@H]2CC[C@H](CN3CCN(c4ccc(C5CCC(=O)NC5=O)cc4F)CC3)CC2)ccc1Nc1ncc(C(F)(F)F)c(N2CCC[C@](C)(O)C2)n1 (some centres unmarked)	Aurora kinase C (AURKC, Homo sapiens, UniProt Q9UQB9)	binding, competition with immobilised ligand	–	1 µM	remaining binding	50%
C1=C/COCc2cc(ccc2OCCN2CCCC2)Nc2nccc(n2)-c2cccc(c2)COC/1	Activin receptor type-2B (ACVR2B, Homo sapiens, UniProt Q13705)	binding	–	0.1 µM	remaining binding	63%
CSCC[C@H](NC(C)=O)C(=O)N[C@@H](CC(=O)O)C(=O)N[C@@H](Cc1ccccc1)C(N)=O	Gastrin/cholecystokinin type B receptor (CCKBR, Homo sapiens, UniProt P32239)	β-arrestin recruitment, agonist	HTLA	–	Emax	38.1%
C[C@]1(O)CCCN(c2nc(Nc3ccc(S(=O)(=O)N[C@H]4CC[C@H](CN5CCN(c6ccc(C7CCC(=O)NC7=O)cc6F)CC5)CC4)cc3Cl)ncc2C(F)(F)F)C1 (some centres unmarked)	Serine/threonine-protein kinase DCLK3 (DCLK3, Homo sapiens, UniProt Q9C098)	binding, competition with immobilised ligand	–	1 µM	remaining binding	52%
CCCCC(=O)Nc1ccc(-c2ccc3ncn(CCC)c(=O)c3c2)cn1	Atypical kinase COQ8B, mitochondrial (COQ8B, Homo sapiens, UniProt Q96D53)	binding, competition with immobilised ligand	–	0.5 µM	remaining binding	99%
CCCCCCC#Cc1cncc(-c2nnc(SCc3cc([N+](=O)[O-])cc([N+](=O)[O-])c3)n2C2CCNCC2)c1	mraY	cell-free assay, inhibitor	–	250 µM	inhibition	> 80%
N#Cc1ccc(NC(=O)Nc2ccccc2)cc1	Testis-specific serine/threonine-protein kinase 1 (TSSK1B, Homo sapiens, UniProt Q9BXA7)	cell-free assay, competition with immobilised ligand	–	25 µM	remaining binding	83%
NC/C(=C\F)COc1cccc(Cn2c(=S)[nH]c(=O)c3[nH]cnc32)c1	B1 bradykinin receptor (BDKRB1, Homo sapiens, UniProt P46663)	ligand displacement, radioligand	–	10 µM	inhibition	< 50%
CCCCCCC#Cc1cncc(-c2nnc(SCc3cc([N+](=O)[O-])cc([N+](=O)[O-])c3)n2CCOC2OC(CN)C(O)C2O)c1 (centres unmarked)	mraY	cell-free assay, inhibitor	–	250 µM	inhibition	> 80%
Cc1n[nH]c2ccc3nc(-c4ccc(C(=O)NCCN(C)C)cc4F)c4c(c3c12)CCCC4	Receptor-type tyrosine-protein kinase FLT3 (FLT3, Homo sapiens, UniProt P36888, ITD)	enzyme activity, inhibitor, radiometric	–	0.5 µM	remaining activity	13%
